Compound activity (PubChem BioAssay)
TbMetRS inhib = blocks T. brucei methionyl-tRNA synthetase activity. 0.4% of 360,000 active. inhibition, % at 11.9 µM. purified T. brucei MetRS, ATP depletion, Kinase-Glo luminescence;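 active = inhibition above a per-plate cutoff of the control wells' mean inhibition plus 3 SD, cut at about 5.5% in these data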;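 also: 0% = DMSO wells median and 100% = median of wells with control inhibitor compound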
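Dosing: 11.9 µM single point; system: parasite MetRS enzyme; technique: luminescence of leftover ATP; times: 15 min enzyme-compound preincubation, 2 h reaction, 10 min detection, 25 °C; replicates: each compound tested once; read-out basis: percent inhibition relative to median high and low control wells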
PLCb3 inh = blocks human PLC-beta3 enzyme activity | Q01970 | Purified PLC-beta3, fluorogenic substrate, fluorescence | inhibition, % at 12.2 µM | 0.18% of 370,000 active; in the data active = inhibition above about 11%;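 also: 0% = median of compound wells on plate and 100% = full blocker control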
PLCg1 inh = blocks human PLC-gamma1 enzyme activity; P19174; purified PLC-gamma1, fluorogenic substrate, fluorescence; inhibition, % at 12.2 µM; 0.84% of 370,000 active; AID 720700; in the data active = inhibition above about 9.5%
Target sequence (P19174 whole entry, looked up): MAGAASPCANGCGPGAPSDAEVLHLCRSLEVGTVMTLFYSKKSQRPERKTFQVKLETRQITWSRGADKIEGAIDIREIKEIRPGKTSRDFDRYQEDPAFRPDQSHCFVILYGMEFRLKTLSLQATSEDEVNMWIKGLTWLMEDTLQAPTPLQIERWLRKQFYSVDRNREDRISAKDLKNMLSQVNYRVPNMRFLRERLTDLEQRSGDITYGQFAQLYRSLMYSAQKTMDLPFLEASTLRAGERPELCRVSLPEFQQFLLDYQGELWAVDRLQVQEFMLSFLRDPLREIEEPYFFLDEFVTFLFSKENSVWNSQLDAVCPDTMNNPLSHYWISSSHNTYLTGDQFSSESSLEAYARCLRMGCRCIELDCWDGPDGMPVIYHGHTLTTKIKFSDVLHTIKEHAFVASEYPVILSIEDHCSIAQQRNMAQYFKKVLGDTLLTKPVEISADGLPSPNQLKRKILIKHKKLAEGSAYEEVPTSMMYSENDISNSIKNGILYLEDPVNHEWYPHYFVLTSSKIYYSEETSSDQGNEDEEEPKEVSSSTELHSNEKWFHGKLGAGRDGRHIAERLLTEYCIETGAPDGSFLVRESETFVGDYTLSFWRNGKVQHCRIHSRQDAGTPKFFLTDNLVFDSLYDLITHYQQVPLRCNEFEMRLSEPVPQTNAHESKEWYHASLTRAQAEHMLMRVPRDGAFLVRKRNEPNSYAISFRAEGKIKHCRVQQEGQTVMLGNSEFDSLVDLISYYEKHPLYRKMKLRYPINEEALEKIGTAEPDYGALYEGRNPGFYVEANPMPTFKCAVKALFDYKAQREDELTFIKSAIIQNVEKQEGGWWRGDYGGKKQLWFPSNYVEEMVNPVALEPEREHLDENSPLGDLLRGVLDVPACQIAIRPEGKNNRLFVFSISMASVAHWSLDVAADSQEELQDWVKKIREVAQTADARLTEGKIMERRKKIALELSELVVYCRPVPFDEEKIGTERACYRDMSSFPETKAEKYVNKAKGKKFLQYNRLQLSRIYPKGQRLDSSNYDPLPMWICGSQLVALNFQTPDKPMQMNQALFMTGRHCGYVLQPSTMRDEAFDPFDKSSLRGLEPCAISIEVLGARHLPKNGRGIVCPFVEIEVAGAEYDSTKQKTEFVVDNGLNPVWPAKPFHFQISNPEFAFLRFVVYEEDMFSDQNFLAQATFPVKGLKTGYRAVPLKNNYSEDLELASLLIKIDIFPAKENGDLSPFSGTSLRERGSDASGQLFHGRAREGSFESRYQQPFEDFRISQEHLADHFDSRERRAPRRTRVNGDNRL
DAGLB inhibitor = blocks human DAGLB lipase activity; Q8NCG7; 0.059% of 340,000 active; AID 504411; HEK293T DAGLB membrane lysate, EnzChek fluorogenic substrate; inhibition, % at 5.17 µM; in the data active = inhibition above about 34%;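 also: 0% = enzyme with vehicle and 100% = wells lacking enzyme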
HGIII-sPLA2 inh = Inhibits HGIII-sPLA2 liposome hydrolysis, primary screen; 0.56% of 370,000 active; Q9NZ20; inhibition, % at 12.2 µM; QFRET BODIPY PC-A2 liposome hydrolysis, fluorescence;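 active = inhibition above mean plus 3 SD of compounds lying within the high and low control bounds, cut at about 19% in these data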;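 also: 0% = median of test compound wells and 100% = no enzyme DMSO wells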
sPLA2 confirm = human GIII-sPLA2 inhibition, confirmation; recombinant hGIII-sPLA2, BODIPY PC-A2 QFRET fluorescence; shares compounds with HGIII-sPLA2 inh; AID 743280; 34% of 2,000 active; inhibition, % at 12.2 µM;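 active = mean inhibition across triplicates above the hit cutoff set in the earlier primary screen, cut at about 19% in these data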;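 also: 0% = enzyme with DMSO and 100% = DMSO wells lacking enzyme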
535nm interf = optically interferes with 535nm fluorescence in sPLA2 counter-screen; shares compounds with HGIII-sPLA2 inh; BODIPY FL product fluorescence interference, QFRET; inhibition, % at 12.2 µM; 8.5% of 2,000 active; AID 743282;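 active = average inhibition above the solvent-only control mean plus 3 SD, cut at about 6% in these data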;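 also: 0% = DMSO with substrate plus product and 100% = DMSO with substrate alone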
An asterisk follows results filed as active; ! = not confirmed by another sample. Shown are actives, neighbours in structure and some others; about 1.9% of the full set was active somewhere.

How did CCCCOC(=O)CCN1C(=O)/C(=C2\SC(=S)N(CCC(=O)OCCCC)C2=O)SC1=S do in these assays?
TbMetRS inhib: 0; PLCb3 inh: -2; PLCg1 inh: 3; DAGLB inhibitor: 0; HGIII-sPLA2 inh: 22*; sPLA2 confirm: -6; 535nm interf: -2

What do the screens show for `O=C(OCc1nc2ccccc2s1)c1cc2ccccc2oc1=O`?
PLCb3 inh: -10; PLCg1 inh: 1; HGIII-sPLA2 inh: 22*; sPLA2 confirm: 9; 535nm interf: -8

Results for CCCCOC(=O)CCc1n[nH]c(=O)[nH]c1=O ?
TbMetRS inhib: 0; PLCb3 inh: 2; PLCg1 inh: -1; DAGLB inhibitor: -1; HGIII-sPLA2 inh: 7

What do the screens show for `O=C(NCc1ccccc1)OCCN1C(=O)CCC12CCCCC2`?
PLCb3 inh: -2; PLCg1 inh: 0; HGIII-sPLA2 inh: 9

Results for O=C(CC1SC(=Nc2ccccc2)N(CCO)C1=O)Nc1ccccc1 (stereo not given) ?
TbMetRS inhib: -1; PLCb3 inh: 4; PLCg1 inh: 2; DAGLB inhibitor: -2; HGIII-sPLA2 inh: -14

How did COc1ccc(CN2C[C@@H](CO)O[C@@H](n3cnc4c(N5CCOCC5)ncnc43)C2)cc1 do in these assays?
TbMetRS inhib: 0; PLCb3 inh: -1; PLCg1 inh: 0; HGIII-sPLA2 inh: 20*; sPLA2 confirm: -4; 535nm interf: -19

What do the screens show for `O=[N+]([O-])c1ccc(O)c(/C=N/NC(=S)Nc2ccc(Cl)cc2Cl)c1`?
TbMetRS inhib: 0; PLCb3 inh: -9; PLCg1 inh: 0; DAGLB inhibitor: 13; HGIII-sPLA2 inh: 40*; sPLA2 confirm: 31*; 535nm interf: 20*

What do the screens show for `COc1nc(NCc2ccco2)nc(N2CCC(C)CC2)n1`?
TbMetRS inhib: -1; PLCb3 inh: 3; PLCg1 inh: 2; DAGLB inhibitor: -2; HGIII-sPLA2 inh: -16

How did CCC(=O)NC(=S)Nc1ccc(-c2nc3ccc(C)cc3s2)cc1 do in these assays?
TbMetRS inhib: 0; PLCb3 inh: -9; PLCg1 inh: 5; DAGLB inhibitor: -2; HGIII-sPLA2 inh: 19*; sPLA2 confirm: 0; 535nm interf: -8

What do the screens show for `CN1c2ccccc2Sc2cc(N)ccc21`?
TbMetRS inhib: 1; PLCb3 inh: -20; PLCg1 inh: -12; DAGLB inhibitor: 7; HGIII-sPLA2 inh: 21*; sPLA2 confirm: 36*; 535nm interf: 11*

How did O=C(Nc1cccc(F)c1)OCCN1CCCC12CCC(c1ccccc1)CC2 (stereo not given) do in these assays?
PLCb3 inh: 0; PLCg1 inh: -1; HGIII-sPLA2 inh: -12

Results for CCN1C(C)=C(C)S/C1=C1\SC(=S)N(NC(C)=O)C1=O ?
TbMetRS inhib: -1; PLCb3 inh: -4; PLCg1 inh: 3; DAGLB inhibitor: -1; HGIII-sPLA2 inh: 2

What do the screens show for `C[C@H]1O[C@@H](n2c3ccc(Cl)cc3c3ccc4c5cc(Cl)ccc5[nH]c4c32)[C@H](O)[C@H](O)[C@H]1O`?
PLCb3 inh: -8; PLCg1 inh: -4; HGIII-sPLA2 inh: -14

Results for COCCN1C[C@@H](CO)O[C@@H](n2cnc3c(N4CCCC4)ncnc32)C1 ?
TbMetRS inhib: 0; PLCb3 inh: 0; PLCg1 inh: 2; HGIII-sPLA2 inh: 20*; sPLA2 confirm: 1; 535nm interf: -2

What do the screens show for `Fc1cnc(N2CCN(c3ccccc3)CC2)nc1N1CCN(c2ccccc2)CC1`?
TbMetRS inhib: 0; PLCb3 inh: 1; PLCg1 inh: 0; DAGLB inhibitor: -4; HGIII-sPLA2 inh: 21*; sPLA2 confirm: -1; 535nm interf: -7

Results for Cc1ccn(C(=O)c2ccc(NC(=O)CC(C)C)cc2)n1 ?
TbMetRS inhib: -1; PLCb3 inh: 6; PLCg1 inh: 4; DAGLB inhibitor: 0; HGIII-sPLA2 inh: 19*; sPLA2 confirm: 3; 535nm interf: -1

Results for COc1cc(C(=O)NC(=S)NNC(=O)c2cnccn2)cc(OC)c1OC ?
TbMetRS inhib: 0; PLCb3 inh: -11; PLCg1 inh: -4; DAGLB inhibitor: 4; HGIII-sPLA2 inh: 21*; sPLA2 confirm: 10; 535nm interf: -6

Results for CC(CCc1ccccc1)NC(=O)COC(=O)C12CC3CC(CC(Br)(C3)C1)C2 (stereo not given) ?
TbMetRS inhib: 0; PLCb3 inh: 5; PLCg1 inh: 0; DAGLB inhibitor: -8; HGIII-sPLA2 inh: -5

How did CCOC(=O)c1cc(-c2ccccc2)n[nH]1 do in these assays?
TbMetRS inhib: -1; PLCb3 inh: 0; PLCg1 inh: 5; DAGLB inhibitor: -2; HGIII-sPLA2 inh: -4

How did CCOC(=O)c1cnc(-n2[nH]c(C)c(Cc3ccccc3)c2=O)[nH]c1=O do in these assays?
TbMetRS inhib: 1; PLCb3 inh: -6; PLCg1 inh: -5; DAGLB inhibitor: 4; HGIII-sPLA2 inh: 23*; sPLA2 confirm: 20*; 535nm interf: -5

Results for Cc1ccc(-c2cn(-c3ccccc3F)c(=S)[nH]2)cc1 ?
TbMetRS inhib: -1; PLCb3 inh: -5; PLCg1 inh: 4; DAGLB inhibitor: -3; HGIII-sPLA2 inh: 27*; sPLA2 confirm: 24*; 535nm interf: 4

Results for CC(C)C(N)c1csc(Nc2ccc(C(=O)c3ccccc3)cc2)n1 (stereo not given) ?
TbMetRS inhib: 0; PLCb3 inh: -195; PLCg1 inh: -139; HGIII-sPLA2 inh: 22*; sPLA2 confirm: 6; 535nm interf: -18

Results for COC(=O)C(NC(=O)c1ccc(F)cc1)(Nc1ncc(S(=O)(=O)c2ccc([N+](=O)[O-])cc2)s1)C(F)(F)F (stereo not given) ?
TbMetRS inhib: 0; PLCb3 inh: 0; PLCg1 inh: 1; DAGLB inhibitor: 6; HGIII-sPLA2 inh: -35

How did COc1ccccc1CNC(=O)N(CCc1c(C)[nH]c2ccccc12)Cc1cccs1 do in these assays?
PLCb3 inh: -5; PLCg1 inh: 0; HGIII-sPLA2 inh: -39

Results for CCOc1ccc(/C=N/Nc2cc(=O)n(C)c(=O)n2C)cc1 ?
TbMetRS inhib: 0; PLCb3 inh: -9; PLCg1 inh: -3; DAGLB inhibitor: -1; HGIII-sPLA2 inh: 19*; sPLA2 confirm: 11; 535nm interf: -1

Results for COc1ccccc1CCCNC(=O)C1CCC(=O)N(CCCN2CCCC2=O)C1 (stereo not given) ?
TbMetRS inhib: -1; PLCb3 inh: -7; PLCg1 inh: 2; DAGLB inhibitor: -2; HGIII-sPLA2 inh: 5
